Data set [1] deals with 5-hydroxytryptamine receptor 6 (Homo sapiens, UniProt P50406). The experiment in a line: Binding affinity against human 5-hydroxytryptamine 6 receptor.
Data set [2] is described as follows: Plasma Clearance measured at steady-state following iv infusion at 0.6 mg/kg/h in rats. It counts as ADME, organism-based. Details: route intravenous. The settings on record: rat, 0.6 mg/kg/h infusion.
The species entered for data set [3] is Rattus norvegicus. Description: Blood: Brain distribution ratio is determined in rat. It is filed as ADME, organism-based. Summed up: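 Rats received iv infusion for 8 h, and the brain:blood ratio was taken at steady state.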

5-hydroxytryptamine receptor 6, sequence (P50406 whole entry, the tested form may be a part): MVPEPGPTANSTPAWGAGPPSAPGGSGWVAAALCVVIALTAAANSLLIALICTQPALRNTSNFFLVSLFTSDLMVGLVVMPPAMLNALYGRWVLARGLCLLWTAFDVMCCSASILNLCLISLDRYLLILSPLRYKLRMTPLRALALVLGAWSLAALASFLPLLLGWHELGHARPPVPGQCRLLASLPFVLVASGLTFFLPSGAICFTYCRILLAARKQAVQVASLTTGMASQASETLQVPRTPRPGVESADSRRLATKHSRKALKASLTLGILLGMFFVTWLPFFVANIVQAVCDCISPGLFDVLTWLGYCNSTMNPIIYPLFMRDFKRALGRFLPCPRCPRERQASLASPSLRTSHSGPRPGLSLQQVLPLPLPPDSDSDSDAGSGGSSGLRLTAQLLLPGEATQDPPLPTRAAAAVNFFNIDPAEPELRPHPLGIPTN

In data set [1], `COc1ccc(S(=O)(=O)N2c3ccccc3CC2(C)C)cc1N1CCNCC1` gave a Ki of 0.794 nM. In other words, the sub-nanomolar range.
`COc1ccc(S(=O)(=O)N2CCCc3c(Cl)cc(Cl)cc32)cc1N1CCNCC1` showed a Ki in data set [1] of 0.794 nM.
The same measure, in the same setting: for `COc1ccc(S(=O)(=O)N2CCCc3cc(Br)ccc32)cc1N1CCNCC1` the value was 3.16 nM.
In data set [1], `COc1ccc(S(=O)(=O)Nc2cc(Br)cc(Cl)c2Br)cc1N1CCNCC1` showed a Ki of 3.98 nM.
Same read-out and setting: under `COc1ccc(S(=O)(=O)Nc2cc(I)ccc2C)cc1N1CCNCC1` stands 0.794 nM.
The same measure, in the same setting: for `COc1ccc(S(=O)(=O)Nc2cc([N+](=O)[O-])ccc2C)cc1N1CCNCC1` the value was 20 nM; for `COc1ccc(Cl)cc1NS(=O)(=O)c1ccc(OC)c(N2CCNCC2)c1`, 1.26 nM.
Compound `COc1ccc(S(=O)(=O)Nc2cccc(Br)c2)cc1N1CCNCC1` gave a Ki in data set [1] of 1.26 nM.
`COc1ccc(S(=O)(=O)Nc2ccc(Cl)c(Cl)c2)cc1N1CCNCC1`: the Ki in data set [1] is 2.51 nM. Against the preceding compound, the Ki is about 2-fold higher.
`COc1ccc(S(=O)(=O)Nc2cc(Br)cc(F)c2Cl)cc1N1CCNCC1`: the Ki in data set [1] was 3.16 nM.
For the compound `COc1ccc(S(=O)(=O)Nc2cc(Br)cc(Br)c2Br)cc1N1CCNCC1`, in data set [1], the Ki is 2.51 nM. The Ki values of the last two compounds are within 1.5-fold of each other.
`COc1ccc(S(=O)(=O)Nc2ccccc2C(C)C)cc1N1CCNCC1` gave a Ki in data set [1] of 1 nM. This compound had a clearance in data set [2] of 52 mL/min/kg.
On to `COc1ccc(S(=O)(=O)Nc2cc(Br)cc(Br)c2Cl)cc1N1CCNCC1`, for which the Ki in data set [1] was 2.51 nM.
The same measure, in the same setting: under `COc1ccc(S(=O)(=O)Nc2cc(Cl)cc(Cl)c2Br)cc1N1CCNCC1` stands 3.16 nM.
On to `COc1ccc(S(=O)(=O)Nc2ccccc2Br)cc1N1CCNCC1`, for which the Distribution ratio in data set [3] was found to be 0.24. The same compound had a Ki in data set [1] of 1.58 nM. In data set [2], this compound registered a clearance of 60 mL/min/kg.
For `COc1ccc(S(=O)(=O)N2CCc3cc(C)c(C(F)(F)F)cc32)cc1N1CCNCC1`, in that order: 0.41, 3.98 nM and 73 mL/min/kg.
Compound `COc1ccc(S(=O)(=O)Nc2cc(Br)cc(Br)c2)cc1N1CCNCC1` showed a Ki in data set [1] of 0.501 nM.
Compound `COc1cc(Cl)c(C)cc1NS(=O)(=O)c1ccc(OC)c(N2CCNCC2)c1` showed a Ki in data set [1] of 2 nM.
On the same count and under the same terms, for `COc1ccc(C(F)(F)F)cc1NS(=O)(=O)c1ccc(OC)c(N2CCNCC2)c1` the value was 3.98 nM.
On the same count and under the same terms, for `COc1ccc(S(=O)(=O)Nc2ccc(I)cc2)cc1N1CCNCC1` the value was 2 nM.
The compound `COc1ccc(S(=O)(=O)N2CCc3cccc(Cl)c3C2)cc1N1CCNCC1` gave a clearance in data set [2] of 83 mL/min/kg.
On to `COc1ccc(S(=O)(=O)Nc2cc(Cl)c(Cl)cc2Cl)cc1N1CCNCC1`, for which, in data set [1], the Ki is 5.01 nM.
`COc1ccc(S(=O)(=O)N2CCc3cc(I)ccc32)cc1N1CCNCC1`: the Ki in data set [1] was 3.98 nM.
On to `COc1ccc(S(=O)(=O)N2CCc3c(Cl)ccc(Cl)c3C2)cc1N1CCNCC1`, for which, in data set [2], the clearance stood at 76 mL/min/kg.
`COc1ccc(S(=O)(=O)Nc2cc(F)cc(F)c2Cl)cc1N1CCNCC1` had a Ki in data set [1] of 31.6 nM.
`COc1ccc(S(=O)(=O)Nc2ccc(Cl)cc2C(F)(F)F)cc1N1CCNCC1`: the affinity in data set [1], expressed as Ki, was 25.1 nM.
Regarding `COc1ccc(S(=O)(=O)Nc2cccc(I)c2)cc1N1CCNCC1`, the Distribution ratio in data set [3] amounted to 0.13. Also, the Ki in data set [1] is 0.501 nM. In data set [2], this compound gave a clearance of 58 mL/min/kg.
Turning to `COc1ccc(S(=O)(=O)Nc2cc(Cl)cc(Br)c2Cl)cc1N1CCNCC1`, the affinity in data set [1] corresponds to a Ki of 2 nM.
As to `COc1ccc(S(=O)(=O)Nc2c(F)cc(Br)cc2F)cc1N1CCNCC1`, the affinity in data set [1], expressed as Ki, was 158 nM.
Same read-out and setting: for `COc1ccc(S(=O)(=O)Nc2cc(Br)cc(Br)c2F)cc1N1CCNCC1` the value was 2.51 nM.
The same measure, in the same setting: for `COc1ccc(S(=O)(=O)Nc2cccc(Cl)c2)cc1N1CCNCC1` the value was 1.26 nM.
Same read-out and setting: for `COc1ccc(S(=O)(=O)Nc2cc(Br)cc(Cl)c2Cl)cc1N1CCNCC1` the value was 3.98 nM.
Regarding `COc1ccc(S(=O)(=O)Nc2ccc(C)cc2Br)cc1N1CCNCC1`, the Ki in data set [1] was 7.94 nM.
Same read-out and setting: under `COc1ccc(S(=O)(=O)N2CCCc3ccc(Br)cc32)cc1N1CCNCC1` stands 0.316 nM.
